Data reported in ChEMBL document CHEMBL1649122, “Abc1p is a multidrug efflux transporter that tips the balance in favor of innate azole resistance in Candida krusei” (2009).
Calls of active or inactive are those of the source. No cut-off for these calls is given here.

Key:
Pichia kudriavzevii [1] = assay: Increase in ABC1 mRNA expression in Candida krusei B2402 after 60 mins by hot-phenol extraction based Northern blotting; format: functional, organism-based
Pichia kudriavzevii [2] = assay: Increase in ERG11 mRNA expression in Candida krusei B2401 after 60 mins by hot-phenol extraction based Northern blotting; format: functional, organism-based
[3] = molecular target: ATP binding cassette transporter Abc1p (Issatchenkia orientalis) (UniProt Q09GQ4); assay: Inhibition of Candida krusei ABC1 expressed in Saccharomyces cerevisiae isolate ADdelta at 12 nM; details: Pichia kudriavzevii
Procedure, shortened: (§1)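 Agarose disk-diffusion test of S. cerevisiae AD overexpressing C. krusei Abc1p, with the parent AD strain as comparison. Cells were pregrown from YPD overnight into CSM to mid-log at 30°C. They were seeded at OD600 0.008 in CSM with 0.6% agarose, overlaid on CSM agar (pH 7.0). Paper disks carrying set nmol amounts of xenobiotic were applied, and plates were incubated at 30°C for 48 h before reading growth inhibition zones.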

[4] = molecular target: ATP binding cassette transporter Abc1p (Issatchenkia orientalis) (UniProt Q09GQ4); assay: Inhibition of Candida krusei ABC1 expressed in Saccharomyces cerevisiae isolate ADdelta at 16 nM; details: Pichia kudriavzevii; procedure, shortened: as §1
[5] = molecular target: ATP binding cassette transporter Abc1p (Issatchenkia orientalis) (UniProt Q09GQ4); assay: Inhibition of Candida krusei ABC1 expressed in Saccharomyces cerevisiae isolate ADdelta at 620 nM; details: Pichia kudriavzevii; procedure, shortened: as §1
[6] = molecular target: ATP binding cassette transporter Abc1p (Issatchenkia orientalis) (UniProt Q09GQ4); assay: Inhibition of Candida krusei ABC1 expressed in Saccharomyces cerevisiae isolate ADdelta at 20 nM; details: Pichia kudriavzevii
[7] = molecular target: ATP binding cassette transporter Abc1p (Issatchenkia orientalis) (UniProt Q09GQ4); assay: Inhibition of Candida krusei ABC1 expressed in Saccharomyces cerevisiae isolate ADdelta at 131 nM; details: Pichia kudriavzevii; procedure, shortened: as §1

How did the Activity (Pichia kudriavzevii [1]) turn out when `CC(C)[C@@H](C)/C=C/[C@@H](C)[C@H]1CC[C@H]2C3=CC=C4C[C@@H](O)CC[C@]4(C)[C@H]3CC[C@]12C` was run?
Its Activity is “inactive”.

And the Activity (Pichia kudriavzevii [2])?
The Activity was “inactive”.

Which Activity [3] does the source give for `CC[C@@]1([C@@H]2O[C@@H]([C@H]3O[C@@](O)(CO)[C@H](C)C[C@@H]3C)C[C@@H]2C)CC[C@H]([C@]2(C)CC[C@]3(C[C@H](O)[C@@H](C)[C@@H]([C@@H](C)[C@@H](OC)[C@H](C)C(=O)O)O3)O2)O1` here?
The Activity was “Active”.

`CC/N=c1\cc2oc3cc(NCC)c(C)cc3c(-c3ccccc3C(=O)OCC)c-2cc1C` was tested. Which Activity [4] did it give?
The Activity was “Active”.

How did the Activity [5] turn out when `CN1CCN(CCCN2c3ccccc3Sc3ccc(C(F)(F)F)cc32)CC1` was run?
Its Activity is “inactive”.

`C=C1[C@@H](C)[C@H]2[C@H](Cc3ccccc3)NC(=O)[C@]23[C@H](OC(C)=O)/C=C/[C@@](C)(O)C(=O)[C@@H](C)C/C=C/[C@H]3[C@@H]1O` was tested. Which Activity [6] did it give?
Its Activity is “Active”.

For `COC(=O)c1ccccc1-c1c2ccc(=N)cc-2oc2cc(N)ccc12`, which Activity [7] is on record?
Its Activity is “Active”.
